Screens (PubChem)
SMARCA2 activ – SMARCA2 (BRM) function activators, primary screen, cell-based, luminescence, high throughput; 370,000 compounds, 1% hits; MG213 cells, MMTV-luciferase reporter, dexamethasone, overnight; activation, % at 9.1 µM; in the data active = activation above about 7.8%
esBAF inh – Bmi1 luciferase reporter increase in mESCs, primary screen, esBAF inhibitor project, mouse ES cells, Bmi1 luciferase knock-in, single point | 24 h; 100% = twice the neutral-well signal | reporter increase, % at 12.5 µM | 350,000 compounds, 2% hits | AID 602393, 2012; in the data active = activation above about 40%; inconclusive = no clear call, values can overlap the other calls;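 note: a rise in the Bmi1 reporter signal indicates esBAF inhibition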
ARFGAP1 inh – inhibitors of rat ARFGAP1 GAP activity, primary screen, biochemical, fluorescence polarization, GDP tracer | 360,000 compounds, 0.26% hits | Arfgap1-stimulated ARF1 GTP hydrolysis, GDP FP detection | ADP-ribosylation factor GTPase-activating protein 1 (Rattus norvegicus), Q62848 | inhibition, % at 16.5 µM;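 active = inhibition above a per-plate limit, mean inhibition of low control wells plus 3 SD, cut at about 25% in these data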
Target sequence (Q62848 1-136 limits assumed): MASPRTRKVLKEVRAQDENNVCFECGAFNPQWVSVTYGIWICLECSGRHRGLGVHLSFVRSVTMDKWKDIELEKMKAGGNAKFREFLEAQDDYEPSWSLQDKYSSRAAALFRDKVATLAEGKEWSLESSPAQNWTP
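system = rat Arfgap1 catalytic domain, aa 1-136 | technique = FP, GDP Alexa 633 tracer displaced from anti-GDP antibody, 620/688 nm | compound = one concentration, 16.5 µM, DMSO 1.26% | medium = HEPES-based buffer, pH 7.5 | timing = compound-enzyme preincubation 20 min, reaction 120 min, detection 60 min, 25 °C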
ASAP1 GAP inh – inhibitors of human ASAP1 ArfGAP activity, primary screen, biochemical, fluorescence polarization; 360,000 compounds, 0.19% hits; Arf-GAP with SH3 domain, ANK repeat and PH domain-containing protein 1 (Homo sapiens), …; ASAP1-stimulated ARF1 GTP hydrolysis, GDP FP detection; inhibition, % at 16.5 µM; in the data active = inhibition above about 25%
Target sequence (Q9ULH1 325-724 limits assumed): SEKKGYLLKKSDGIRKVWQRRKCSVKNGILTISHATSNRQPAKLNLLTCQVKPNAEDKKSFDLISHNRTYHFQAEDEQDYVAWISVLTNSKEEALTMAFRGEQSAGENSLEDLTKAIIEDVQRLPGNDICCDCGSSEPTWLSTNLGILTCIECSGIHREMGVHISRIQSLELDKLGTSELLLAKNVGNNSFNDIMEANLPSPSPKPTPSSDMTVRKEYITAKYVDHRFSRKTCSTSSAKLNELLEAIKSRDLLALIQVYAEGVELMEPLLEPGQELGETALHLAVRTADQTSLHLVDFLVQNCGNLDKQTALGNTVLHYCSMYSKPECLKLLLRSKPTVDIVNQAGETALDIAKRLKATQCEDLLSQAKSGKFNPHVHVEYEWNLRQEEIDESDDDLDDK
Numbers stand for hits; ! = not confirmed by another sample. The list is not random: actives were taken first. Their share in the collection is about 2.6%.

Screening Cc1ccc(-c2cc(C(=O)N/N=C/c3c(C)nn(C)c3C)c3ccccc3n2)cc1C returned SMARCA2 activ inactive, esBAF inh 48, ARFGAP1 inh inactive and ASAP1 GAP inh inactive.
Screening Cc1ccc(-c2nc(C#N)c(NCc3ccco3)o2)cc1 returned SMARCA2 activ inactive, esBAF inh 73.1, ARFGAP1 inh inactive and ASAP1 GAP inh inactive.
For CC(C)NC[C@H]1[C@@H](c2ccc(C3=CCCCC3)cc2)[C@@H](CO)N1C(=O)NC(C)C the results were esBAF inh inactive.
Screening O=C(NCC[C@@H]1CC[C@H](NS(=O)(=O)c2cccc(Cl)c2)[C@@H](CO)O1)c1cnccn1 returned esBAF inh inactive.
For COc1ccccc1Nc1nc(-c2cccnc2)cs1 the results were SMARCA2 activ inactive, esBAF inh 44.1, ARFGAP1 inh inactive and ASAP1 GAP inh inactive.
`Cc1ccc(C2/C(=C(\O)c3cnn(-c4ccccc4)c3C)C(=O)C(=O)N2CCN(C)C)o1` (configuration not stated) gave SMARCA2 activ inactive, esBAF inh 48, ARFGAP1 inh inactive and ASAP1 GAP inh inactive.
O=C(Nc1nc2ccccc2s1)c1ccc(F)cc1 was read as SMARCA2 activ inactive, esBAF inh inactive, ARFGAP1 inh inactive and ASAP1 GAP inh inactive.
COc1ccc(Nc2ncnc3sccc23)cc1 was read as SMARCA2 activ inactive, esBAF inh inactive, ARFGAP1 inh inactive and ASAP1 GAP inh inactive.
Screening CC(=O)c1cc2c(=O)c3cc(C)ccc3oc2nc1C returned SMARCA2 activ inactive, esBAF inh 60, ARFGAP1 inh inactive and ASAP1 GAP inh inactive.
For N#CCc1ccc(OC(=O)Nc2ccccc2)cc1 the results were SMARCA2 activ inactive, esBAF inh inactive, ARFGAP1 inh inactive and ASAP1 GAP inh inactive.
`O=C(Nc1cccc(NC(=O)c2cncc(Br)c2)c1)c1cncc(Br)c1` gave SMARCA2 activ inactive, esBAF inh inactive, ARFGAP1 inh inactive and ASAP1 GAP inh inactive.
For Cc1ccc(S(=O)(=O)Nc2ccc3c(c2)C(=O)N([C@H](C)CO)C[C@@H](C)[C@@H](CN(C)C(=O)CCC(F)(F)F)OCCCC[C@H](C)O3)cc1 the results were esBAF inh inactive.
For O=C(NNC(=O)c1cc2ccccc2oc1=O)c1ccccc1 the results were SMARCA2 activ inactive, esBAF inh 55, ARFGAP1 inh inactive and ASAP1 GAP inh inactive.
Screening CC(Cc1ccccc1)NC(=O)c1cc2ccccc2o1 (configuration not stated) returned SMARCA2 activ inactive, esBAF inh 82, ARFGAP1 inh inactive and ASAP1 GAP inh inactive.
`CCNc1oc(-c2cccc3ccccc23)nc1C#N` gave SMARCA2 activ inactive, esBAF inh 60, ARFGAP1 inh inactive and ASAP1 GAP inh inactive.
COc1ccc(NC(=O)c2ccc(-c3c(C)noc3C)c3ccoc23)cc1 was read as SMARCA2 activ inactive, esBAF inh 55.6, ARFGAP1 inh inactive and ASAP1 GAP inh inactive.
`COc1ccc(CN(C)C[C@@H]2Oc3ccc(NC(=O)c4ccncc4)cc3C(=O)N([C@@H](C)CO)C[C@H]2C)cc1` gave esBAF inh inactive.
`Cc1cc(OCc2cc(C(=O)NC(C)c3c(C)nn(C)c3C)no2)cc(C)c1Cl` (configuration not stated) gave SMARCA2 activ inactive, esBAF inh 82.6, ARFGAP1 inh inactive and ASAP1 GAP inh inactive.
Screening O=C(Nc1ccc2c(c1)CCC2)Nc1ccc2c(c1)OCO2 returned SMARCA2 activ inactive, esBAF inh 53, ARFGAP1 inh inactive and ASAP1 GAP inh inactive.
`COc1cc(OC)c(C(=O)Nc2ccc3ccccc3c2)cc1OC` gave esBAF inh 54.
Screening COc1ccc(C#Cc2cnc3c(c2)C(=O)N([C@@H](C)CO)C[C@H](C)[C@H](CN(C)C)O3)cc1 returned esBAF inh inactive.
`CC(=O)NCCN=Cc1sc2ccccc2c1O` gave SMARCA2 activ inactive, esBAF inh inactive, ARFGAP1 inh inactive and ASAP1 GAP inh inactive.
Screening O=C(Nc1cccc(F)c1)c1ccc2c(c1)OCO2 returned SMARCA2 activ inactive, esBAF inh 78, ARFGAP1 inh inactive and ASAP1 GAP inh inactive.
For CSc1ccccc1C(=O)N1CCc2ccc(NC(=O)c3ccccn3)cc2C1 the results were SMARCA2 activ inactive, esBAF inh 45.7, ARFGAP1 inh inactive and ASAP1 GAP inh inactive.
`COc1cccc(C(=O)Nc2ccc(NC(=O)Cc3ccccc3)cc2)c1` gave SMARCA2 activ inactive, esBAF inh inactive, ARFGAP1 inh inactive and ASAP1 GAP inh inactive.
`Cc1cc(C(F)(F)Cl)n2ncc(-c3ccccn3)c2n1` gave SMARCA2 activ inactive, esBAF inh 61, ARFGAP1 inh inactive and ASAP1 GAP inh inactive.
Screening CCOc1ccc(NC(=O)c2ccccn2)cc1 returned SMARCA2 activ inactive, ARFGAP1 inh inactive and ASAP1 GAP inh inactive.
Cc1cc(O)c(-c2cc(C(=O)Nc3ccc(S(=O)(=O)N4CCOCC4)cc3)[nH]n2)cc1C was read as SMARCA2 activ inactive, esBAF inh inactive, ARFGAP1 inh inactive and ASAP1 GAP inh inactive.
`Cc1cc(Br)ccc1OCC(=O)NC1CCCC1` gave SMARCA2 activ inactive, esBAF inh 51.9, ARFGAP1 inh inactive and ASAP1 GAP inh inactive.
For COc1ccc(NC(=O)CN(C)C(=O)c2cn(-c3ccccc3)nc2-c2ccc(OC)cc2)cc1 the results were SMARCA2 activ inactive, esBAF inh inactive, ARFGAP1 inh inactive and ASAP1 GAP inh inactive.
Screening CC(C)CC(=O)Nc1nnc(SCC(=O)Nc2ccc3c(c2)OCO3)s1 returned SMARCA2 activ inactive, ARFGAP1 inh inactive and ASAP1 GAP inh inactive.
`COc1ccc(-n2nc3cc(N)c(Br)cc3n2)cc1` gave SMARCA2 activ inactive, esBAF inh 57.0, ARFGAP1 inh inactive and ASAP1 GAP inh inactive.
`COc1c(Cl)cc(C(=O)Nc2cccnc2)cc1Cl` gave SMARCA2 activ inactive, esBAF inh inactive, ARFGAP1 inh inactive and ASAP1 GAP inh inactive.
O=C(CSc1ccc(-c2cccnc2)nn1)N1CCCc2ccccc21 was read as SMARCA2 activ inactive, ARFGAP1 inh inactive and ASAP1 GAP inh inactive.
`CCCCn1cnc2c(sc3nc4c(cc32)CSC(C)(C)C4)c1=O` gave SMARCA2 activ inactive, esBAF inh 47, ARFGAP1 inh inactive and ASAP1 GAP inh inactive.
